TRPC4 agonist = activators of mouse TRPC4 channel, primary screen, Fluo4 calcium, HEK293 TRPC4beta/mu-opioid cells | AID 2237, 2010 | Fluo4 calcium fluorescence; stronger effect = higher value | 310,000 compounds, 0.49% hits | B-score at 10 µM | Short transient receptor potential channel 4 (Mus musculus), Q9QUQ5;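 active means B-score above 5 SD of library B-scores, and initial fluorescence ratio not above library mean plus 5 SD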;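 further: positive B-score marks a calcium rise read as TRPC4 activation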
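System – HEK293 cells stably co-expressing mouse TRPC4beta and mu-opioid receptor · Signal – Fluo4 calcium-sensitive dye fluorescence, kinetic, 1 Hz baseline · Benchmarks – buffer (low) and maximal DAMGO (high) · Read-out – B score of integrated fluorescence ratio per well · Incubation – dye loading 45 min room temperature, 110 s kinetic read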
TRPC4 PAM = positive allosteric modulators of TRPC4, primary screen, cell-based, mouse TRPC4beta, HEK293 mu-opioid, Fluo-4 calcium; Short transient receptor potential channel 4 (Mus musculus), Q9QUQ5; DAMGO EC20, Fluo-4 Ca2+ flux; stronger effect = higher value; B-score at 10 µM; 310,000 compounds, 0.42% hits;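 active means B-score of calcium response area above 5 SD of library B-scores, with initial fluorescence ratio within 5 SD of library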;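 further: B-score of integrated fluorescence ratio over time as area under calcium response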
TRPC6 act = mouse TRPC6 channel activators, primary screen, cell-based, HEK293, membrane potential dye. Short transient receptor potential channel 6 (Mus musculus), Q61143. HEK293-TRPC6 membrane potential dye fluorescence; stronger effect = higher value. B-score at 10 µM. 310,000 compounds, 0.13% hits;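 active means B-score of the integrated fluorescence ratio above library mean plus 3 SD, and starting fluorescence ratio within library mean plus 5 SD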;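 further: higher score means more depolarization so channel activation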
Target sequence (Q61143 whole entry, looked up): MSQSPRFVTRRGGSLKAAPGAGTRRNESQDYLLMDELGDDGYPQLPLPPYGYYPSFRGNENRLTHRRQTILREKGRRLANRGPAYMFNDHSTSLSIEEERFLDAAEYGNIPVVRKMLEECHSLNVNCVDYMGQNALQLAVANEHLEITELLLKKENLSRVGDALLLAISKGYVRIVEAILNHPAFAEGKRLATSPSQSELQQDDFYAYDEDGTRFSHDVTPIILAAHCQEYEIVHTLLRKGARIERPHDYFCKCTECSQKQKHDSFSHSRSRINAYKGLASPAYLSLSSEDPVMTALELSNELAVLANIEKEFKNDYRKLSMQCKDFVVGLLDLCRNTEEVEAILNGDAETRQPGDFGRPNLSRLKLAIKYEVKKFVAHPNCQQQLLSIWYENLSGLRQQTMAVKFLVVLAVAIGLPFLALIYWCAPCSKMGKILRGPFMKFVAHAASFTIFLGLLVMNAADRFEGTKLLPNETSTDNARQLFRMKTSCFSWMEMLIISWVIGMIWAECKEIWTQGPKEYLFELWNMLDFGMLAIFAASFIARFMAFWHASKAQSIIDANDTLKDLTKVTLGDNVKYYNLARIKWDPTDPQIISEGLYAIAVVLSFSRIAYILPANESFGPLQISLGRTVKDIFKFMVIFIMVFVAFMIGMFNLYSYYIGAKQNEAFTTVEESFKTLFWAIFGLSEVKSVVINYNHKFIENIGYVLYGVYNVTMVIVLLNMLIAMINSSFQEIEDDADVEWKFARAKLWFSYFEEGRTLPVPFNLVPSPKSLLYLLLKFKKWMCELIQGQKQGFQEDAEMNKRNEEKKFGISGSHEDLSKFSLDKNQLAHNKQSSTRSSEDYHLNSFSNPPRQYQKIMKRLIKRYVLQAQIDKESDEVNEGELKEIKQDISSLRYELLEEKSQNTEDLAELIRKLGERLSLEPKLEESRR
TRPC6 inhibitor = mouse TRPC6 channel inhibitors, primary screen, cell-based, HEK293, membrane potential dye | Short transient receptor potential channel 6 (Mus musculus), Q61143 | ACh-evoked depolarization; stronger effect = lower value | B-score at 10 µM | 310,000 compounds, 1.1% hits;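 active means B-score under library mean minus 3 SD, initial fluorescence not abnormally high, positive integrated signal ratio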;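 further: B-score derived from integrated fluorescence ratio over the kinetic read; more negative B-score means stronger inhibition of depolarization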
TRPC4 block = inhibitors of mouse TRPC4 channel, primary screen, Fluo4 calcium, HEK293 TRPC4beta/mu-opioid cells; Short transient receptor potential channel 4 (Mus musculus), Q9QUQ5; DAMGO-evoked Fluo4 calcium flux; stronger effect = lower value; B-score at 10 µM; 300,000 compounds, 0.39% hits;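 active means B-score over 3 SD under the library average, no early fluorescence shift, positive overall ratio signal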
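Assay system: TRPC4beta/mu-opioid receptor HEK293 cell line; compound dosing: single concentration per test compound; detection: Fluo4 Ca2+ flux fluorescence; evaluation: per-well B score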
TRPC4 sel inh 2 = mouse TRPC4 off-target activity of TRPC6 inhibitors, second screen | HEK293 TRPC4/MOR, membrane potential dye fluorescence; channel activated by saturating DAMGO dose | inhibition, % at 10 µM | shares compounds with TRPC6 inhibitor | 920 compounds, 42% hits;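 active means compounds whose fluorescence signal differed from control wells by over 3 SD, either direction, in both duplicate plates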
TRPC4 spec = mouse TRPC4 modulation by TRPC6 hits, confirmation, selectivity assay for TRPC6 inhibitor project, cell-based, HEK293 TRPC4/mu-opioid, membrane potential dye; activity change, negative = inhibition, % at 10 µM; membrane potential fluorescence; 920 compounds, 61% hits; shares compounds with TRPC6 inhibitor;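 active means rise or fall in signal beyond 3 SD of buffer-only wells in both replicate plates, either sign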;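 further: integrated kinetic ratio of fluorescence range over baseline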
HEK293 MPD ctr 2-1 = nonspecific membrane potential effects, parental HEK293, confirmation, counter-screen for TRPC6 inhibitor project, cell-based, second counter screen. shares compounds with TRPC6 inhibitor. parental HEK293 membrane potential dye fluorescence; maximal acetylcholine challenge after compound addition. signal change vs control, % at 10 µM. 920 compounds, 31% hits. AID 2779, 2010;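 active means membrane potential signal moving either way by over 3 SD of the maximum-effect control, in both duplicate plates, meaning non-specific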
HEK293 MPD ctr-1 = membrane potential modulation in parental HEK293, confirmation, counter-screen for TRPC6 inhibitor project, cell-based; shares compounds with TRPC6 inhibitor; parental HEK293 membrane potential dye fluorescence; membrane potential signal change, % at 10 µM; 920 compounds, 60% hits;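 active means membrane potential signal shifting up or down by more than 3 SD of buffer-only wells, on both duplicate plates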
HEK293 MPD ctr-2 = parental HEK293 membrane potential modulation, confirmation, counter-screen for TRPC6 modulator project, cell-based; membrane potential dye fluorescence; 2,400 compounds, 51% hits; AID 488924, 2010; membrane potential signal change, % at 10 µM; shares compounds with TRPC6 inhibitor;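 active means membrane potential signal moves up or down beyond 5 SD from buffer-only wells, on both duplicate plates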
HEK293 MPD ctr 2-2 = second check of TRPC6 modulator effects in parental HEK293 cells; shares compounds with TRPC6 inhibitor; membrane potential dye fluorescence; after compound, maximal acetylcholine stimulation; inhibition, % at 10 µM; 2,400 compounds, 14% hits;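 active means membrane potential signal drops by more than 5 SD from the mean control signal, in both duplicate plates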;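 further: plate controls were acetylcholine ECmax control wells for no effect and buffer only wells for full effect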
TRPC4 ctr mod = TRPC4 modulation by TRPC6 hit compounds, confirmation, selectivity assay for TRPC6 modulator project, cell-based, HEK293 TRPC4/mu-opioid, membrane potential dye, mouse | 2,400 compounds, 69% hits | AID 488927, 2010 | membrane potential fluorescence | percent change from control (negative = decrease, positive = increase), % at 10 µM | shares compounds with TRPC6 inhibitor;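 active means membrane potential signal moved up or down beyond 5 SD of buffer control wells, in both duplicate plates, actives on both sides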;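 further: plate controls were assay buffer wells for no effect and DAMGO maximal-effect wells for full effect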
TRPC4 ctr inh 2 = second check of whether TRPC6 modulators also affect mouse TRPC4 | shares compounds with TRPC6 inhibitor | HEK293 TRPC4/mu-opioid, membrane potential dye fluorescence; stimulated with maximal-effect DAMGO | inhibition, % at 10 µM | 2,400 compounds, 55% hits;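 active means drop in membrane potential signal beyond 5 SD of the control wells in both duplicate plates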;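 further: TRPC4 counter screen for TRPC6 hits run under conditions tuned for TRPC6 not TRPC4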
TRPC6 block conf = mouse TRPC6 channel inhibitors, confirmation, HEK293 cells, membrane potential dye, duplicate; inhibition, % at 10 µM; 3,300 compounds, 43% hits; shares compounds with TRPC6 inhibitor; ACh-evoked depolarization;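 active means fluorescence ratio falls more than 5 SD below the full-stimulation control mean, in both duplicate runs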;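 further: integrated fluorescence ratio of peak minus minimum over baseline after agonist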
TRPC6 act confirm = mouse TRPC6 channel activators, confirmation, HEK293 cells, membrane potential dye, duplicate; 2,800 compounds, 11% hits; shares compounds with TRPC6 inhibitor; AID 488961, 2010; HEK293-TRPC6 membrane potential dye fluorescence, FDSS; activation, % at 10 µM;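 active means ratio signal rise beyond 5 SD above unstimulated control wells' mean, seen in both duplicate runs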;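 further: plate controls were buffer EC0 wells for no effect and acetylcholine ECmax response for full effect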
* hit, by the source's call; i = inactive; / = no result shown. Most compounds without a hit are left out; they make up all but 2.3% or so of the library.

SMILES	TRPC4 agonist	TRPC4 PAM	TRPC6 act	TRPC6 inhibitor	TRPC4 block	HEK293 MPD ctr-2	HEK293 MPD ctr 2-2	TRPC4 ctr mod	TRPC4 ctr inh 2	TRPC6 block conf	TRPC6 act confirm	others
CCOc1ccc(/C=N/Nc2nc(C)cs2)c(O)c1	i	i	i	i	i	/	/	/	/	/	/
CCN(CC(=O)Nc1cc(Cl)ccc1C)C(=O)CCS(=O)(=O)c1ccc(C)cc1	i	i	i	-5.55*	i	i	i	13.0%*	i	i	i
CCCCn1c(=N)n(CC(O)COc2cccc(C)c2)c2ccccc21 (stereo not drawn)	i	i	i	-6.67*	i	/	/	/	/	i	/	TRPC4 sel inh 2=38.0%*;TRPC4 spec=40.1%*;HEK293 MPD ctr 2-1=269.5%*;HEK293 MPD ctr-1=22.8%*
COc1ccc(N2CCN(S(=O)(=O)CCNC(=O)COc3ccccc3C)CC2)cc1	i	i	i	-8.46*	i	/	/	/	/	i	i	TRPC4 sel inh 2=i;TRPC4 spec=-8.9%*;HEK293 MPD ctr 2-1=240.5%*;HEK293 MPD ctr-1=i
COc1ccccc1-c1cc(C(=O)N/N=C\c2cn(C)nc2C)c2ccccc2n1	i	i	i	-5.91*	i	i	i	i	i	44.0%*	/
CC(=O)N1c2ccc(S(=O)(=O)N(C)Cc3ccccc3)cc2CC1C (stereo not drawn)	i	i	i	i	i	/	/	/	/	/	/
CCc1occc(=O)c1Oc1cc(NN2CCCCC2)c([N+](=O)[O-])cc1[N+](=O)[O-]	i	i	i	-7.43*	i	/	/	/	/	i	i	TRPC4 sel inh 2=i;TRPC4 spec=i;HEK293 MPD ctr 2-1=i;HEK293 MPD ctr-1=i
Clc1cccc(OCCN2CCCC2)c1	i	i	i	i	i	/	/	/	/	/	/
CCN1CCN(c2cc(C)c3cc(NC(=O)c4cncc(Br)c4)ccc3n2)CC1	i	i	i	-11.1*	i	/	/	/	/	i	i	TRPC4 sel inh 2=i;TRPC4 spec=-17.2%*;HEK293 MPD ctr 2-1=i;HEK293 MPD ctr-1=-164.0%*
Cc1ccc(C)c(N2CCN(C(=O)c3ccc(CS(=O)(=O)c4ccccc4C)o3)CC2)c1	i	i	i	-8.85*	i	/	/	/	/	i	i	TRPC4 sel inh 2=i;TRPC4 spec=i;HEK293 MPD ctr 2-1=i;HEK293 MPD ctr-1=i
Cn1c(=O)c2c(O)c(C=Nc3ccc(F)cc3)c(=O)n(C)c2n(C)c1=O	i	i	i	-6.58*	i	-91.5%*	i	-14.5%*	i	i	i
O=C(N/N=C/c1cccc([N+](=O)[O-])c1)c1cc[n+](CCO)cc1	i	i	i	-5.67*	i	-88.0%*	i	-22.0%*	i	i	i
CCOc1ccc(OCc2ccc(C(=O)N3CCCC3)o2)cc1	i	i	i	i	i	/	/	/	/	/	/
Clc1ccc2nncn2n1	i	i	i	i	i	/	/	/	/	/	/
Cc1ccc(C(=O)Nc2c(-c3cccs3)nc3cc(C)ccn23)cc1	i	i	i	i	i	/	/	/	/	/	/
CCc1ccc(S(=O)(=O)/N=C2\C=C(NS(=O)(=O)c3ccccc3)C(=O)c3ccccc32)cc1	i	i	i	i	i	/	/	/	/	/	/
O=C(O)C(Cc1c[nH]c2ccccc12)N1C(=O)C2C3c4ccccc4C(c4ccccc43)[C@@H]2C1=O (stereo partly drawn)	i	i	i	i	i	/	/	/	/	/	/
COc1ccc(S(=O)(=O)CCC(=O)NC2CCCCC2)cc1	i	i	i	-8.13*	i	/	/	/	/	i	i	TRPC4 sel inh 2=i;TRPC4 spec=i;HEK293 MPD ctr 2-1=i;HEK293 MPD ctr-1=i
O=C(OCc1nnc(-c2ccccc2)o1)c1ccc(Cl)cc1	i	i	i	i	i	/	/	/	/	/	/
Cc1ccc(C(=O)NCCS(=O)(=O)N2CCN(c3ccccc3F)CC2)cc1[N+](=O)[O-]	i	i	i	i	i	/	/	/	/	/	/
CCOC(=O)CN1C(=O)C(=O)N(Cc2c(Cl)cccc2Cl)C1=O	i	i	i	-5.57*	i	i	i	i	i	i	i
COc1cc(OC)c2c(C)cc(=O)oc2c1C(CCN1CCOCC1)c1ccc(N(C)C)cc1 (stereo not drawn)	i	i	i	-5.3*	i	-141.0%*	i	-28.5%*	52.0%*	42.0%*	i
CC(C)CCN1CCN(Cc2ccon2)CC1CCO (stereo not drawn)	i	i	i	i	i	/	/	/	/	/	/
Cc1cccc2nc(-c3cccnc3)c(NCCC(C)C)n12	i	i	i	-5.53*	i	i	i	-24.0%*	83.5%*	41.0%*	i
CN(C)/C=C/C(=O)c1ccc(Oc2ccccc2)cc1	i	i	i	i	i	/	/	/	/	/	/
Cc1ccccc1OCC(=O)N/N=C1\SCC(=O)N1Cc1ccccc1	i	i	i	i	i	/	/	/	/	/	/
